In ChEMBL document CHEMBL4196162, “Target-Directed Self-Assembly of Homodimeric Drugs Against β-Tryptase” (ACS Med Chem Lett, 2018):
Calls of active or inactive are those of the source. The rule behind the calls is not given here.

Experiments:
[1] = Inhibition of recombinant human lung beta-tryptase using N-tert-butoxycarbonyl-Gln-Ala-Arg-AMC as substrate incubated for 3 hrs followed by substrate addition measured every 30 secs for 15 mins in presence of 10 pM of tryptase
Outline: (§1)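 Purified tryptase tested at several enzyme concentrations. IC50 from nonlinear regression with no Hill slope constraint.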

[2] = Inhibition of recombinant human lung beta-tryptase using N-tert-butoxycarbonyl-Gln-Ala-Arg-AMC as substrate incubated for 3 hrs followed by substrate addition measured every 30 secs for 15 mins in presence of 100 pM of tryptase; outline: as §1
[3] = Inhibition of recombinant human lung beta-tryptase using N-tert-butoxycarbonyl-Gln-Ala-Arg-AMC as substrate incubated for 3 hrs followed by substrate addition measured every 30 secs for 15 mins in presence of 1 nM of tryptase; outline: as §1
[4] = Inhibition of beta-tryptase in human HMC1 cells assessed as decrease in A23187-induced degranulation in supernatant incubated for 2 hrs followed by A23187 addition measured after 1 hr; assay type: cell-based
Outline: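 Cultured HMC1 human mast cells exposed to inhibitor (10 nM to 100 μM) for 2 h, then degranulated with 1 μM A23187 in PBS. After 1 h, supernatant tested for tryptase activity. IC50 and SEM from nonlinear regression with unconstrained Hill slope.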

[5] = Inhibition of beta-tryptase in human HMC1 cells assessed as decrease in A23187-induced degranulation in cell lysates incubated for 2 hrs followed by A23187 addition measured after 1 hr; assay type: cell-based
Outline: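 HMC1 human mast cell lysates tested for tryptase activity in the presence of inhibitor. IC50 and SEM from nonlinear regression with unconstrained Hill slope.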

Homo sapiens = species on record: Homo sapiens; experiment: Reversal inhibition of recombinant human lung beta-tryptase assessed as recovery of enzymatic activity at 10 uM using N-tert-butoxycarbonyl-Gln-Ala-Arg-AMC as substrate measured over 216 hrs

IC50 [4]: 137 µM | IC50 [5]: 21.8 µM
Compound: NCc1cccc(C2CCN(C(=O)c3cccc(NC(=O)C(O)C4(O)CCC4)c3)CC2)c1 (stereo unspecified)
IC50 [1]: 640 nM | IC50 [2]: 170 nM | IC50 [3]: 8.1 µM | inhibition (Homo sapiens): Active
